ChEMBL document CHEMBL4619801, “Discovery of Phthalazinone Derivatives as Novel Hepatitis B Virus Capsid Inhibitors” (J Med Chem, 2020)

Assays:
Hepatitis B virus = assay: Antiviral activity against HBV infected in human HepG2.2.15 cells assessed as reduction in cytoplasmic HBV-DNA replication incubated for 8 days by real-time PCR analysis; format: functional, organism-based; conditions: HepG2 2.2.15, 192 h
[1] = Drug metabolism in human liver microsomes assessed as compound level by measuring LC-MS area of metabolite-M1 at 3 uM in presence of NADPH incubated for 60 mins by UPLC-UV/QTOF MS analysis; format: ADME, Microsome; conditions: 1 h
How it was run: (§1)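 Each incubation held liver microsomes (human, monkey, dog, rat or mouse) at 0.5 mg/mL with 3.0 μM compound in 100 mM potassium phosphate, pH 7.4. After 3 min prewarming at 37 °C, the reaction was started with 1 mM NADPH. It was stopped at 60 min with ice-cold acetonitrile. Parent remaining and metabolites were judged from relative UV area.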

[2] = Drug metabolism in rat liver microsomes at 3 uM in presence of NADPH incubated for 60 mins by UPLC-UV/QTOF MS analysis relative to control; format: ADME, Microsome; conditions: read-out: Drug metabolism; how it was run: as §1
[3] = Drug level in CD1 mouse liver at 20 mg/kg, po dosed as single administration measured up to 24 hrs; format: ADME, organism-based; conditions: in vivo
How it was run: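 ICR (CD-1) mice were dosed orally at 20 mg/kg. At set times (1, 3, 8 and 24 h), blood was taken from the heart and portal vein under isoflurane anesthesia and spun to plasma. Livers were removed after portal vein perfusion, rinsed in saline, weighed and homogenized in saline (5 mL/g). Samples were analysed by UPLC–MS/MS in positive electrospray mode.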

[4] = Cytotoxicity in human HepG2.2.15 cells assessed as reduction in cell viability incubated for 8 days by MTT assay; format: cell-based, HepG2 2.2.15
How it was run: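 This was run in the same 8-day HepG2.2.15 cultures. After the medium was removed, MTT was added (final 2.5 mg/mL) for 1 h at 37 °C. Cells were lysed in 10% SDS/50% DMF, pH 7.2, and OD was read at 570 nm to give % cell death. CC50 was averaged with SD from at least two independent determinations.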

[5] = Drug metabolism in dog liver microsomes assessed as compound level by measuring UV-area of metabolite-M1 at 3 uM in presence of NADPH incubated for 60 mins by UPLC-UV/QTOF MS analysis; format: ADME, Canis lupus familiaris, Microsome; conditions: 1 h; how it was run: as §1
[6] = Drug metabolism in mouse liver microsomes assessed as compound level by measuring UV-area at 3 uM in presence of NADPH incubated for 60 mins by UPLC-UV/QTOF MS analysis; format: ADME, Microsome; conditions: 1 h; how it was run: as §1

Cc1cc(-c2ccc(F)nc2F)nn(Cc2ccc(Cl)cc2)c1=O
IC50 (Hepatitis B virus): 98 nM | Activity [1]: 2.64 ×10³ No_unit | metabolised at 1 h, 3 µM [2]: 64% | Drug uptake [3]: Not Active | CC50 at 192 h [4]: 83.8 µM | Activity [5]: 84.6 ×10³ No_unit | Activity [6]: < 5 ×10³ No_unit
